Test results reported in article PMC4065302 (Diabetes Therapy, 2014).

Experiments:
[1] = acidic pH; no reference given; cited from earlier work
[2] = Serum IAsp and IDeg pharmacokinetics; format: in vivo, human
Summary of the method: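 Subcutaneous abdominal dosing in T1DM subjects: insulin degludec 0.42 U/kg daily Days 1–5, insulin degludec/insulin aspart 0.6 U/kg on Day 6. Aspart was sampled predose to 12 h on Day 6. Degludec was sampled predose on Days 1–5, then to 48 h, plus 72, 96 and 120 h. Serum levels were measured by validated analyte-specific ELISAs; full analysis set n = 22.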

[3] = cited from earlier work
[4] = tested on: subjects with type 1 diabetes mellitus; assay: Safety and tolerability monitoring; format: in vivo, human; conditions: 22 subjects
Summary of the method: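 Adults 18–65 y with T1DM on insulin ≥12 months. Regimen: insulin degludec 0.42 U/kg s.c. once daily (~8 p.m.) Days 1–5, then single insulin degludec/insulin aspart 0.6 U/kg s.c. on Day 6, with bolus insulin aspart as needed. Monitored: treatment-emergent AEs, confirmed hypoglycemia (severe per ADA, or plasma glucose <3.1 mmol/L or blood glucose <2.8 mmol/L), physical exam, vital signs, ECG, labs. Summarized descriptively.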

[5] = while IDeg steady state was being attained (Days 1-5)

In the case of Insulin glargine, the “pH at which soluble” value [1] is listed as 4.

With insulin aspart [IAsp] the “AUCIAsp,0–12h (total serum exposure of IAsp in IDegAsp)” value ([2]; mean, n = 22, serum, ELISA, IDegAsp 0.6 U/kg s.c. (0.18 U/kg IAsp), Day 6) was 1,087 pmol h/L and the “t max,IAsp” value ([2]; median, n = 22, serum, ELISA, IDegAsp 0.6 U/kg s.c., Day 6) was 1.33 h.

For insulin degludec [IDeg], the duration of action [3] is given as “exceeding 42 h”, the half-life ([3]; no reference given) is given as over 24 h and the “time to clinical steady state” value ([2]; once-daily IDeg 0.42 U/kg s.c.) is given as 2 to 3 days. The injection site reactions ([4]; during the trial, s.c. administration) was “No injection site reactions”, the “treatment-emergent changes in clinical laboratory parameters, vital signs, physical examination or ECG” value ([4]; following subcutaneous administration) was “no significant treatment-emergent changes” and the confirmed hypoglycemic episodes [4, 5] was 22 episodes. For the same substance, the “subjects with confirmed hypoglycemic episodes” value [4, 5] was 13 subjects.
